From ChEMBL document CHEMBL2331224 (J Med Chem, 2013)

Legend:
[1] = target: T1, Retinoic acid receptor RXR-alpha (Homo sapiens) (UniProt P19793); test: Transactivation of RXRalpha (unknown origin) expressed in COS1 cells at 0.1 uM after 18 hrs by luciferase reporter gene assay relative to bexarotene; type: cell-based; details: COS-1
T1 sequence (whole entry): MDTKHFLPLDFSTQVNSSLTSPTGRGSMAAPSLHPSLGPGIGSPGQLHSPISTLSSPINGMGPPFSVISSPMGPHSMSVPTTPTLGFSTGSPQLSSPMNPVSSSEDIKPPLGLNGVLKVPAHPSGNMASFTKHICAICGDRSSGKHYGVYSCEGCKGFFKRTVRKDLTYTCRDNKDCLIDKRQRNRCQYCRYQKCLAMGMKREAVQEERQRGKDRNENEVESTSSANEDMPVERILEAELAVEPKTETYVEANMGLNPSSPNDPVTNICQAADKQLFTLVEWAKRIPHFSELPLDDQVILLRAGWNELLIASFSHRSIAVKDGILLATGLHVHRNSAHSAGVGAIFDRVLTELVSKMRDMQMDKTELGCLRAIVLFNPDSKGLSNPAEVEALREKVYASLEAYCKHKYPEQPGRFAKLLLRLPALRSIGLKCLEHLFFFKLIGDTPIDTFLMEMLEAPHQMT
Procedure, shortened: (§1)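 COS-1 cells in DMEM with 10% FBS at 37 °C, 5% CO2, transfected with RXRα, an RXR-response-element luciferase reporter and a SEAP background vector. Cells were seeded at about 2.0 × 10⁴ per well with compound (DMSO below 1%) for 18 h. Luciferase was normalized to SEAP and expressed relative to 1 μM reference RXR full agonist as 100%. EC50 came from full dose-response curves. Triplicates, at least three experiments.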

[2] = target: T1, Retinoic acid receptor RXR-alpha (Homo sapiens); test: Transactivation of RXRalpha (unknown origin) expressed in COS1 cells at 1 uM after 18 hrs by luciferase reporter gene assay relative to bexarotene; type: cell-based; details: COS-1; procedure, shortened: as §1
[3] = target: T1, Retinoic acid receptor RXR-alpha (Homo sapiens); test: Transactivation of RXRalpha (unknown origin) expressed in COS1 cells at 10 uM after 18 hrs by luciferase reporter gene assay relative to bexarotene; type: cell-based; details: COS-1; procedure, shortened: as §1
Mus musculus [4] = test: Toxicity in ICR mouse assessed as change in renal function parameters at 30 mg/kg/day, po for 7 days; type: organism-based; set-up: route oral; details: in vivo, 168 h
Procedure, shortened: (§2)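 Male ICR mice, 6−7 weeks old, four per cage, grouped by body weight. Oral 30 mg/kg or vehicle (1% ethanol/0.5% CMC in water, 10 mL/kg) once daily for 7 days, body weight recorded daily. After overnight fasting, mice were weighed under ether, and liver was removed and weighed. Serum was analysed on a dry-chemistry analyser for TG, TCHO, ALP, CRE, BUN and other markers. n = 7−23, ANOVA.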

Mus musculus [5] = test: Toxicity in ICR mouse assessed as increase in blood triglyceride level at 30 mg/kg/day, po for 7 days; type: organism-based; set-up: route oral; details: in vivo, 168 h; procedure, shortened: as §2
Mus musculus [6] = test: Toxicity in ICR mouse assessed as weight gain at 30 mg/kg/day, po for 7 days relative to control; type: organism-based; set-up: route oral; details: in vivo, 168 h; procedure, shortened: as §2
[7] = target: T2, Retinoic acid receptor RXR-alpha (Homo sapiens, UniProt P19793); test: Partial agonist activity at RXRalpha (unknown origin) expressed in COS1 cells after 18 hrs by luciferase reporter gene assay; type: cell-based, COS-1; procedure, shortened: as §1
T2 sequence (P19793 whole entry): T1 sequence (whole entry)

[8] = target: T1, Retinoic acid receptor RXR-alpha (Homo sapiens); test: Partial agonist activity at RXRalpha (unknown origin) expressed in COS1 cells after 18 hrs by luciferase reporter gene assay relative to bexarotene; type: cell-based; details: COS-1; procedure, shortened: as §1
Mus musculus [9] = test: Toxicity against KKAy mouse assessed as creatinine level at 10 mg/kg/day, po for 14 days (reference value: 0.2 mg/dl); type: organism-based; set-up: route oral; details: in vivo, 336 h
Mus musculus [10] = test: Toxicity against KKAy mouse assessed as total cholesterol level at 10 mg/kg/day, po for 14 days (reference value: 153.2 +/- 11.1 mg/dL); type: organism-based; set-up: route oral; details: in vivo, 336 h
Mus musculus [11] = test: Toxicity against KKAy mouse assessed as plasma triglyceride level at 10 mg/kg/day, po for 14 days (reference value: 122.4 +/- 11.0 mg/dL); type: organism-based; set-up: route oral; details: in vivo, 336 h
Mus musculus [12] = test: Toxicity against KKAy mouse assessed as blood urea nitrogen level at 10 mg/kg/day, po for 14 days (reference value: 21.9 +/- 1.1 mg/dL); type: organism-based; set-up: route oral; details: in vivo, 336 h
Mus musculus [13] = test: Toxicity against KKAy mouse assessed as plasma ALP level at 10 mg/kg/day, po for 14 days (reference value: 358.2 +/- 43.1 IU); type: organism-based; set-up: route oral; details: in vivo, 336 h
Mus musculus [14] = test: Toxicity against KKAy mouse assessed as plasma gammaGTP level at 10 mg/kg/day, po for 14 days (reference value: 5.8 +/- 0.6 IU); type: organism-based; set-up: route oral; details: in vivo, 336 h
Mus musculus [15] = test: Toxicity against KKAy mouse assessed as plasma ALT level at 10 mg/kg/day, po for 14 days (reference value: 17.6 +/- 0.9 IU); type: organism-based; set-up: route oral; details: in vivo, 336 h
Mus musculus [16] = test: Toxicity against KKAy mouse assessed as plasma AST level at 10 mg/kg/day, po for 14 days (reference value: 49.6 +/- 2.3 IU); type: organism-based; set-up: route oral; details: in vivo, 336 h

Row | SMILES | Efficacy [1] | Efficacy [2] | Efficacy [3] | EC50 [7] | Emax [8] | other results
1 | Cc1cc2c(cc1-n1c(=O)[nH]c3cc(C(=O)O)ccc31)C(C)(C)CCC2(C)C | < 5% | < 5% | 22% | – | – | –
2 | CCN(c1ccc2c(c1)C(C)(C)CCC2(C)C)c1ccc(C(=O)O)cn1 | 86% | 96% | 98% | 0.0038 µM | – | Activity (Mus musculus [4]): Non-toxic; Activity (Mus musculus [5]): Non-toxic; Activity (Mus musculus [6]): Non-toxic
3 | Cc1cc2c(cc1-n1c(N)nc3cc(C(=O)O)ccc31)C(C)(C)CCC2(C)C | < 5% | 35% | 96% | 0.155 µM | 103% | –
4 | Cc1cc2c(cc1-n1ccc3cc(C(=O)O)ccc31)C(C)(C)CCC2(C)C | 45% | 67% | 77% | 0.083 µM | 73% | –
5 | Cc1cc2c(cc1-n1c(=S)[nH]c3cc(C(=O)O)ccc31)C(C)(C)CCC2(C)C | < 5% | < 5% | 37% | – | – | –
6 | CCc1ccc(CCOc2ccc(CC3SC(=O)NC3=O)cc2)nc1 (centres undefined) [PIOGLITAZONE] | – | – | – | – | – | Activity (Mus musculus [9]): 0.2 mg/dL; Activity (Mus musculus [10]): 147.3 mg/dL; Activity (Mus musculus [11]): 124 mg/dL; Activity (Mus musculus [12]): 22.2 mg/dL; Activity (Mus musculus [13]): 395.7 IU; Activity (Mus musculus [14]): 7.3 IU; Activity (Mus musculus [15]): 21.3 IU; Activity (Mus musculus [16]): 45.3 IU
7 | Cc1cc2c(cc1-n1c(C)nc3cc(C(=O)O)ccc31)C(C)(C)CCC2(C)C | 28% | 70% | 80% | 0.367 µM | 94% | Activity (Mus musculus [4]): Non-toxic; Activity (Mus musculus [5]): Non-toxic; Activity (Mus musculus [6]): Non-toxic
8 | Cc1cc2c(cc1-n1cnc3cc(C(=O)O)ccc31)C(C)(C)CCC2(C)C | < 5% | 52% | 72% | 0.633 µM | 75% | –
